In ChEMBL document CHEMBL2407008, “Synthesis and biological evaluation of a new series of highly functionalized 7'-homo-anhydrovinblastine derivatives” (J Med Chem, 2013):
Active and inactive are the calls of the source. No cut-off for these calls is given here.

Assays:
[1] = Inhibition of sheep brain tubulin polymerization by UV spectrophotometric analysis; design: species or system Ovis aries
How it was run: (§1)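 Sheep brain tubulin was mixed with compound in DMSO at 0 °C, then warmed to 37 °C. Assembly was followed as optical density at 350 nm. Maximum assembly rate was compared with a drug-free sample, and IC50 was derived from several concentrations. Vinorelbine IC50 was measured the same day on the same tubulin preparation.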

[2] = tested on: HCT-116; experiment: Cytotoxicity against human HCT116 cells after 72 hrs by resazurin assay; format: functional, cell-based; conditions: HCT-116, 72 h
How it was run: (§2)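 Cells were seeded at 2.5 × 10^3/well, cultured 24 h, then given compound in DMSO (<0.1%) at several concentrations for 72 h. Media: RPMI 1640/10% FCS for K562 and HCT116; DMEM/10% FCS for U87-MG; EGM2 with growth factors and 2% FCS for HUVEC. Resazurin was added for 1.5 h and fluorescence read (ex 560/em 590 nm). IC50 is the 50% fluorescence drop versus untreated cells. Run in triplicate.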

[3] = tested on: K562; experiment: Cytotoxicity against human K562 cells after 72 hrs by resazurin assay; format: functional, cell-based; conditions: K562, 72 h; how it was run: as §2
[4] = tested on: HUVEC; experiment: Cytotoxicity against HUVEC after 72 hrs by resazurin assay; format: cell-based; conditions: Homo sapiens; how it was run: as §2
[5] = Cytotoxicity against human U87MG cells after 72 hrs by resazurin assay; format: functional, cell-based, U-87MG ATCC; conditions: U-87 MG; how it was run: as §2
[6] = organism: Ovis aries; experiment: Ratio of compound IC50 to vinorelbine IC50 for sheep brain tubulin polymerization; how it was run: as §1
[7] = tested on: K562; experiment: Cell cycle arrest in human K562 cells assessed as accumulation at G2/M phase at >10 nM after 24 hrs by propidium iodide staining-based flow cytometric analysis; format: functional
How it was run: (§3)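 K562 cells grown in RPMI 1640 with 10% FCS and 1% glutamine, 37 °C, 5% CO2. Exponentially growing cells were exposed for 24 h to compound at two concentrations, or to DMSO. Cells were then harvested, PBS-washed, fixed in cold 70% ethanol (30 min, +4 °C) and held at −20 °C overnight. DNA was stained with propidium iodide plus RNase for 30 min, and the profile was read by flow cytometry.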

[8] = Cell cycle arrest in human U87MG cells assessed as accumulation at G2/M phase at 5 nM after 24 hrs by propidium iodide staining-based flow cytometric analysis; format: functional; conditions: U-87MG ATCC
How it was run: (§4)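 U87-MG glioblastoma cells grown in DMEM with 10% FCS and L-glutamine, 37 °C, 5% CO2. Exponentially growing cells were treated for 24 h at two concentrations, or with DMSO. Cells were harvested, dissociated, PBS-washed, fixed in cold 70% ethanol and kept at −20 °C overnight. Staining used propidium iodide with RNase for 30 min, followed by flow-cytometric cell-cycle profiling.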

[9] = tested on: K562; experiment: Cell cycle arrest in human K562 cells assessed as accumulation at G2/M phase at 10 nM after 24 hrs by propidium iodide staining-based flow cytometric analysis; format: functional; how it was run: as §3
[10] = Cell cycle arrest in human U87MG cells assessed as accumulation at G2/M phase at >5 nM after 24 hrs by propidium iodide staining-based flow cytometric analysis; format: functional; conditions: U-87MG ATCC; how it was run: as §4
[11] = Cell cycle arrest in human U87MG cells assessed as accumulation at G2/M phase at >50 nM after 24 hrs by propidium iodide staining-based flow cytometric analysis; format: functional; conditions: U-87MG ATCC; how it was run: as §4
[12] = tested on: K562; experiment: Cell cycle arrest in human K562 cells assessed as accumulation at G2/M phase at >50 nM after 24 hrs by propidium iodide staining-based flow cytometric analysis; format: functional; how it was run: as §3
[13] = Cell cycle arrest in human U87MG cells assessed as accumulation at G2/M phase at 50 nM after 24 hrs by propidium iodide staining-based flow cytometric analysis; format: functional; conditions: U-87MG ATCC; how it was run: as §4
[14] = tested on: K562; experiment: Cell cycle arrest in human K562 cells assessed as accumulation at G2/M phase at 50 nM after 24 hrs by propidium iodide staining-based flow cytometric analysis; format: functional; how it was run: as §3

Structure (SMILES)	IC50 [1] [nM]	IC50 [2] [nM]	IC50 [3] [nM]	IC50 [4] [nM]	IC50 [5] [nM]	further results
CCC1=C[C@@H]2CN(C1)C[C@H](C(=O)OCc1ccccc1)Cc1c([nH]c3ccccc13)[C@@](C(=O)OC)(c1cc3c(cc1OC)N(C)[C@H]1[C@@](O)(C(=O)OC)[C@H](OC(C)=O)[C@]4(CC)C=CCN5CC[C@]31[C@@H]54)C2	> 100000	–	–	–	–	–
CCC1=C[C@@H]2CN(C1)Cc1c([nH]c3ccccc13)[C@@](C(=O)OC)(c1cc3c(cc1OC)N(C)[C@H]1[C@@](O)(C(=O)OC)[C@H](OC(C)=O)[C@]4(CC)C=CCN5CC[C@]31[C@@H]54)C2 [VINORELBINE]	700	35	20	2	2	–
C=CCNC(=O)[C@@H]1[C@H](C(=O)OC)Cc2c([nH]c3ccccc23)[C@@](C(=O)OC)(c2cc3c(cc2OC)N(C)[C@H]2[C@@](O)(C(=O)OC)[C@H](OC(C)=O)[C@]4(CC)C=CCN5CC[C@]32[C@@H]54)C[C@@H]2C=C(CC)CN1C2	4900	45	50	25	10	–
C=CCNC(=O)/C1=C(\C(=O)OC)Cc2c([nH]c3ccccc23)[C@@](C(=O)OC)(c2cc3c(cc2OC)N(C)[C@H]2[C@@](O)(C(=O)OC)[C@H](OC(C)=O)[C@]4(CC)C=CCN5CC[C@]32[C@@H]54)C[C@@H]2C=C(CC)CN1C2	3700	1800	1000	2000	3000	–
CC[C@]1(O)C[C@@H]2CN(CCc3c([nH]c4ccccc34)[C@@](C(=O)OC)(c3cc4c(cc3OC)N(C)[C@H]3[C@@](O)(C(=O)OC)[C@H](OC(C)=O)[C@]5(CC)C=CCN6CC[C@]43[C@@H]65)C2)C1 [VINBLASTINE]	2100	3.5	7	0.8	1	–
CCC1=C[C@@H]2CN(C1)/C(C(=O)NC(C)C)=C(/C(=O)OC)Cc1c([nH]c3ccccc13)[C@@](C(=O)OC)(c1cc3c(cc1OC)N(C)[C@H]1[C@@](O)(C(=O)OC)[C@H](OC(C)=O)[C@]4(CC)C=CCN5CC[C@]31[C@@H]54)C2	1600	2500	1500	700	350	Ratio IC50 [6]: 2
CCOC(=O)/C1=C/N2CC(CC)=C[C@H](C2)C[C@](C(=O)OC)(c2cc3c(cc2OC)N(C)[C@H]2[C@@](O)(C(=O)OC)[C@H](OC(C)=O)[C@]4(CC)C=CCN5CC[C@]32[C@@H]54)c2[nH]c3ccccc3c2C1	> 100000	–	–	–	–	–
CCC1=C[C@@H]2CN(/C=C(/C(=O)OC)Cc3c([nH]c4ccccc34)[C@@](C(=O)OC)(c3cc4c(cc3OC)N(C)[C@H]3[C@@](O)(C(=O)OC)[C@H](OC(C)=O)[C@]5(CC)C=CCN6CC[C@]43[C@@H]65)C2)C1	18000	500	500	250	700	–
CCC1=C[C@@H]2CN(C1)/C(C(=O)OC)=C(/C(=O)OC)Cc1c([nH]c3ccccc13)[C@@](C(=O)OC)(c1cc3c(cc1OC)N(C)[C@H]1[C@@](O)(C(=O)OC)[C@H](OC(C)=O)[C@]4(CC)C=CCN5CC[C@]31[C@@H]54)C2	6000	500	1000	100	700	–
CCC1=C[C@@H]2CN(C1)[C@H](C(=O)NCc1ccccc1)[C@H](C(=O)OC)Cc1c([nH]c3ccccc13)[C@@](C(=O)OC)(c1cc3c(cc1OC)N(C)[C@H]1[C@@](O)(C(=O)OC)[C@H](OC(C)=O)[C@]4(CC)C=CCN5CC[C@]31[C@@H]54)C2	2700	200	75	60	70	–
CCC1=C[C@@H]2CN(C1)/C(C(=O)NC(C)(C)C)=C(/C(=O)OC)Cc1c([nH]c3ccccc13)[C@@](C(=O)OC)(c1cc3c(cc1OC)N(C)[C@H]1[C@@](O)(C(=O)OC)[C@H](OC(C)=O)[C@]4(CC)C=CCN5CC[C@]31[C@@H]54)C2	10400	60	50	25	25	–
CCC1=C[C@@H]2CN(C1)[C@H](C(=O)NC(C)C)[C@H](C(=O)OC)Cc1c([nH]c3ccccc13)[C@@](C(=O)OC)(c1cc3c(cc1OC)N(C)[C@H]1[C@@](O)(C(=O)OC)[C@H](OC(C)=O)[C@]4(CC)C=CCN5CC[C@]31[C@@H]54)C2	500	100	60	150	20	Ratio IC50 [6]: 0.6
CCOC(=O)[C@@H]1Cc2c([nH]c3ccccc23)[C@@](C(=O)OC)(c2cc3c(cc2OC)N(C)[C@H]2[C@@](O)(C(=O)OC)[C@H](OC(C)=O)[C@]4(CC)C=CCN5CC[C@]32[C@@H]54)C[C@@H]2C=C(CC)CN(C2)C1	> 100000	–	–	–	–	–
CCC1=C[C@@H]2CN(/C=C(/C(=O)OCc3ccccc3)Cc3c([nH]c4ccccc34)[C@@](C(=O)OC)(c3cc4c(cc3OC)N(C)[C@H]3[C@@](O)(C(=O)OC)[C@H](OC(C)=O)[C@]5(CC)C=CCN6CC[C@]43[C@@H]65)C2)C1	> 100000	–	–	–	–	–
CCC1=C[C@@H]2CN(C1)[C@H](C(=O)OC)[C@H](C(=O)OC)Cc1c([nH]c3ccccc13)[C@@](C(=O)OC)(c1cc3c(cc1OC)N(C)[C@H]1[C@@](O)(C(=O)OC)[C@H](OC(C)=O)[C@]4(CC)C=CCN5CC[C@]31[C@@H]54)C2	8600	6	5	2.5	1.5	Activity [7]: Active; Activity [8]: Active; Activity [9]: Active; Activity [10]: Active
CCC1=C[C@@H]2CN(C1)/C(C(=O)NCc1ccccc1)=C(/C(=O)OC)Cc1c([nH]c3ccccc13)[C@@](C(=O)OC)(c1cc3c(cc1OC)N(C)[C@H]1[C@@](O)(C(=O)OC)[C@H](OC(C)=O)[C@]4(CC)C=CCN5CC[C@]31[C@@H]54)C2	10400	250	80	40	10	–
CCC1=C[C@@H]2CN(C1)[C@H](C(=O)NC(C)(C)C)[C@H](C(=O)OC)Cc1c([nH]c3ccccc13)[C@@](C(=O)OC)(c1cc3c(cc1OC)N(C)[C@H]1[C@@](O)(C(=O)OC)[C@H](OC(C)=O)[C@]4(CC)C=CCN5CC[C@]31[C@@H]54)C2	1100	300	250	70	80	Ratio IC50 [6]: 1.7
CCC1=C[C@@H]2CN(C1)C[C@H](C(=O)OC)Cc1c([nH]c3ccccc13)[C@@](C(=O)OC)(c1cc3c(cc1OC)N(C)[C@H]1[C@@](O)(C(=O)OC)[C@H](OC(C)=O)[C@]4(CC)C=CCN5CC[C@]31[C@@H]54)C2	2500	18	15	8	7	Activity [11]: Active; Activity [12]: Active; Activity [13]: Active; Activity [14]: Active
